Fh CTSL1 inh: Fasciola hepatica cathepsin L1 inhibitors, primary screen, counter-screen for PFM18AAP inhibitor project, biochemical, QFRET, fluorogenic peptide substrate | recombinant F. hepatica cathepsin L1, Z-Leu-Arg-MCA fluorescence | inhibition, % at 5.96 µM | 300,000 compounds, 0.49% hits;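 active = inhibition above the mean of all tested compounds plus 3 SD, set per screening campaign, cut at about 17% in these data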
Lipid droplet: inhibitors of hepatocyte lipid droplet formation, primary screen, imaging, high-throughput imaging, BODIPY stain; AML12 mouse hepatocytes, oleate lipid droplets; inhibition, % at 6.5 µM; 240,000 compounds, 0.4% hits;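 active = lipid droplet intensity inhibited by at least 50%, with more than 500 cells counted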
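Assay system: AML12 mouse liver cells | Compound dosing: One dose, 6.5 µM compound | Read-out basis: Droplet intensity reduction, % inhibition | Measured by: Fluorescence imaging, 20x objective, two fields per well | Schedule: Overnight treatment with compound plus oleate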
Arrestin-AP2 inh: inhibitors of beta-arrestin/AP2 binding, primary screen, biochemical, GPCR trafficking, flow cytometry | inhibition, % at 10 µM | FITC-arrestin peptide / GST-AP2 beads; AP2 beta2 appendage carries R879A mutation | beta-arrestin 1 C-terminal peptide binding to AP2 beta2-adaptin appendage (human) | 340,000 compounds, 0.31% hits | AID 504490, 2011;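 active = inhibition above a set limit, near 3 SD of compounds lacking own fluorescence, cut at about 54% in these data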
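Measured by: flow cytometry, FL1 (488/535 nm); Material: AP2 appendage R879A on GSH beads; Evaluation: percent response; Timing: pre-incubation 12 min, peptide binding 1 h, room temperature; Also added: 50 nM FITC-arrestin peptide; Medium: PBS with 0.05% Tween 20 and 0.1% BSA.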
p-CIP stab down: p/CIP-EGFP fusion destabilizers, primary screen, fluorescence, F442A cells | decrease of EGFP signal, % at 10 µM | AID 1984, 2009 | 16 h | 290,000 compounds, 0.01% hits;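 active = EGFP signal decrease of at least 30% at 10 µM or well 3 SD below plate mean, unless failing retest; inactive = the rest, including hits failing retest or dose response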
Arr AP2 CP1: inhibitors of arrestin peptide binding to AP2, confirmation, biochemical, cherry pick 1, flow cytometry beads | inhibition, % at 10 µM | GST-AP2 beads, FITC arrestin peptide binding; GST-fused beta2-adaptin appendage, R879A mutant | 1,300 compounds, 2% hits | shares compounds with Arrestin-AP2 inh;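 active = inhibition above a set limit, roughly 3 SD of non-fluorescent compound noise, cut at about 38% in these data; inactive = inhibition at or below that limit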;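 note: loss of bead fluorescence from 50 nM FITC arrestin peptide bound to appendage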
Target sequence (P63010 whole entry, looked up, the tested form may be a part, one chain of several): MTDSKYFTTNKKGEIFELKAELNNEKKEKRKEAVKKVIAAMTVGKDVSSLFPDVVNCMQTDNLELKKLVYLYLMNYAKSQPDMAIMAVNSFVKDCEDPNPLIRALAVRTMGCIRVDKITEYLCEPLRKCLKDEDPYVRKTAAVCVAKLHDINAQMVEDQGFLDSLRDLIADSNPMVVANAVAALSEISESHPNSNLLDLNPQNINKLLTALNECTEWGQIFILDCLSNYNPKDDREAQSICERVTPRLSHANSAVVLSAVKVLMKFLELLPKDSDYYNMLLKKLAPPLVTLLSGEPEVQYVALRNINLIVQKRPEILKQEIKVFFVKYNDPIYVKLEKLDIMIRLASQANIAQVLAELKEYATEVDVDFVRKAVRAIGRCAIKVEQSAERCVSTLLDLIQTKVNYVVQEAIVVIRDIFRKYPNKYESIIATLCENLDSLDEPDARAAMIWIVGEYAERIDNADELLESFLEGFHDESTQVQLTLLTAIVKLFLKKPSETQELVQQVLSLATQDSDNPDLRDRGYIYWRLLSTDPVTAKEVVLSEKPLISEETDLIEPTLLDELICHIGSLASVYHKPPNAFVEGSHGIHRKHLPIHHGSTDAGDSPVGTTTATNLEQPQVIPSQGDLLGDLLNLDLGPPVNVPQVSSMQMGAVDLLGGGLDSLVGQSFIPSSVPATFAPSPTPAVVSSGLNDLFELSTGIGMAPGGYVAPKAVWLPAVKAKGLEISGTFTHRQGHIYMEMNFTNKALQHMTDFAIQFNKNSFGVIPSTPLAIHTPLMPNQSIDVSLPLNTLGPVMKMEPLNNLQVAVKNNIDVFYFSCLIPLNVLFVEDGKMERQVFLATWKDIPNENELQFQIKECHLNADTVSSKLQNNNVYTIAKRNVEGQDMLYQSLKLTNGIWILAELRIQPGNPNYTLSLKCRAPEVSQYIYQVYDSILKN
GST-FITC bead: GST-fluorescein capture on glutathione beads, confirmation, artefact control for arrestin-AP2 inhibitor project, biochemical, cherry pick 1, flow cytometry; shares compounds with Arrestin-AP2 inh; GST-fluorescein binding to GSH beads, fluorescence, counter-screen; inhibition, % at 10 µM; 1,300 compounds, 2% hits; AID 588338, 2011;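 active = inhibition above 50%, about 3 SD of the inhibition seen with non-fluorescent compounds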;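 note: fluorescein maleimide labelled GST captured on 4 micron glutathione beads; higher means more loss of bead fluorescence from quenching or blocked binding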
Hits are given with their value; 0 = inactive; - = no result shown. This is a sample that favours compounds with a hit; in the whole collection about 1% have one here.

SMILES	Fh CTSL1 inh	Lipid droplet	Arrestin-AP2 inh	p-CIP stab down	Arr AP2 CP1	GST-FITC bead
CCNC(=O)C(=O)NCc1ccncc1	0	0	62.0	0	0	0
Cn1nc(C(=O)NCc2ccccc2CN2CCCC2)c2ccccc2c1=O	-	-	0	-	-	-
Cc1ccc(-c2ccc(SCC(=O)Nc3ccc4c(c3)OCCO4)nn2)cc1	0	0	0	0	-	-
Cc1ccccc1NC(=O)Cn1nnc(-c2ccc(N3CCOCC3)cc2)n1	0	-	0	0	-	-
CCc1cccc(OCCCCNCCCOC)c1	0	0	0	0	-	-
Cc1cc(NC(=O)c2c(F)cccc2Cl)n(-c2nc3ccccc3[nH]2)n1	0	0	99	0	0	0
CCN(CC)S(=O)(=O)c1ccc(C)c(NC(=O)CSc2nnnn2C)c1	-	-	0	-	-	-
Cc1ccc(NC(=O)c2cccnc2)cc1S(=O)(=O)N1CCOCC1	0	-	0	-	0	0
COc1cccc(NC(=O)CCCn2c(=O)[nH]c3ccccc3c2=O)c1	0	-	0	0	0	0
CCOc1ncccc1C(=O)Nc1cc(S(=O)(=O)N2CCCCC2)ccc1OC	-	-	0	-	0	0
COc1ccc(C2CC(=O)Oc3c(C(CCN4CCCC(C)C4)c4ccc(N(C)C)cc4)c(OC)cc(OC)c32)cc1 (stereo not drawn)	0	0	0	0	-	-
O=C(O)c1cc(S(=O)(=O)N2CCN(C(c3ccccc3)c3ccccc3)CC2)ccc1Cl	0	0	0	0	-	-
Cc1cc(C)cc(NC(=O)CCOc2ccccc2)c1	0	-	0	0	-	-
COc1ccc(NC(=O)C(c2ccc(C)cc2)N(C)C(=O)Cc2cccs2)cc1 (stereo not drawn)	0	0	0	0	-	-
COc1cc2c(cc1NC(=O)Nc1ccccc1)oc1ccccc12	0	-	0	0	0	0
CCN(CC)C(=O)CC(c1cc(OC)c(OC)c(OC)c1)c1c(OC)cc(OC)c2ccc(=O)oc12 (stereo not drawn)	0	0	0	0	-	-
Cc1nn(-c2ccccn2)c2c1C(c1ccsc1)C1=C(CCCC1=O)N2 (stereo not drawn)	0	0	105	0	0	0
Cc1cc(NC(=O)c2ccccc2F)n(-c2nc3ccccc3[nH]2)n1	0	-	0	0	0	0
COc1cc(OC)c(NC(=O)CC(C)=O)cc1Cl	0	0	0	0	0	0
O=C(Nc1nnc(C2=COCCO2)o1)c1cccc(Br)c1	0	0	57.1	0	0	0
Cc1cc(NC(=O)CCC(=O)N(C2CC2)C(C(=O)NC(C)(C)C)c2ccccc2Cl)no1 (stereo not drawn)	0	0	0	0	-	-
Cc1ccc(F)cc1NC(=O)CCc1c(C)nn(-c2ccc(N3CCCCC3)nn2)c1C	0	0	0	0	-	-
CCOc1ccccc1NC(=O)c1ccc(OCC(=O)N2CCOCC2)c(OC)c1	-	-	0	-	-	-
Cc1cc(NC(=O)c2cnn3c(C(F)F)cc(-c4ccccc4)nc23)no1	0	-	0	0	0	0
COC(=O)c1c(NC(=O)/C=C/C(=O)O)sc(C)c1-c1ccc(C(C)C)cc1	0	0	57	0	0	0
SMILES	Fh CTSL1 inh	Lipid droplet	Arrestin-AP2 inh	p-CIP stab down	Arr AP2 CP1	GST-FITC bead
Cc1ccc(S(=O)(=O)N(C)CC(=O)O/N=C(\N)c2ccccn2)cc1	0	-	97	0	0	0
Cc1ccc(-c2nnn(CC(=O)N(c3ccccc3)C(C(=O)NCC3CCCO3)c3ccc(F)cc3)n2)o1 (stereo not drawn)	0	0	65.7	0	0	0
O=C(NN=Cc1cc(=O)[nH]c(=O)[nH]1)c1ccncc1	-	-	0	-	-	-
Cc1cccc(C(=O)Nc2c3c(nn2C(C)(C)C)CS(=O)(=O)C3)c1	0	0	61.4	0	0	0
COCCNc1nc(N)c([N+](=O)[O-])c(NCC2CCCO2)n1 (stereo not drawn)	0	0	0	0	-	-
CCOc1ccc(NC(=S)N2CCN(S(=O)(=O)c3ccccc3)CC2)cc1	-	0	58	0	0	0
COCCn1c(SCC(=O)Nc2cc(C)on2)nc2ccccc2c1=O	-	-	0	-	-	-
Cc1c(C(=O)N2CCN(C)CC2)oc2ccc(Br)cc12	0	0	0	0	-	-
COc1ccc(CC(=O)NCc2n[nH]c(=S)n2C)cc1	0	0	0	0	-	-
O=C(c1cc2ccccc2o1)N1CCN(c2ccccn2)CC1	0	0	58.6	0	0	0
O=C(Nc1cc(Cl)ccc1Oc1ccccc1)c1ccc(F)cc1	0	0	61	0	0	0
COc1ccc(C(=S)N2CCCC2)cc1Br	0	0	0	0	-	-
COc1cc2c(cc1NC(=O)C(C)NCc1ccccc1)oc1ccccc12 (stereo not drawn)	0	0	0	0	0	0
Cc1cc(NC(=O)c2cnn3c(C(F)(F)F)cc(-c4ccccc4)nc23)no1	0	0	0	0	0	0
CCn1c(=O)n(CC)c2cc(N3CCCC3)c(NC(=O)c3ccc(C)cc3)cc21	0	0	0	0	0	-
CCCCn1c(N)c(NCC(C)C)c(=O)[nH]c1=O	0	0	57	0	0	0
O=C(O)Cc1sc(-c2cccnc2)nc1-c1ccc(Br)cc1	0	0	0	0	-	-
CCOc1ncccc1C(=O)Nc1ccc(OC)c(S(=O)(=O)N2CCCCC2)c1	0	0	0	0	0	0
CCN1CCN(C(=O)c2cc3c(OC)c(OC)c(OC)cc3[nH]2)CC1	0	-	0	0	-	-
Cc1ccccc1NC(=O)Nc1cnccn1	0	0	0	0	0	0
COc1cccc(C(=O)N(Cc2ccc(N(C)C)cc2)C2CCS(=O)(=O)C2)c1 (stereo not drawn)	0	-	0	0	-	-
CCOc1ncccc1C(=O)Nc1cccc(S(=O)(=O)N2CCOCC2)c1	-	-	0	-	0	0
O=C(Nc1nc(-c2ccccc2)cs1)C1CCCO1 (stereo not drawn)	0	0	0	0	-	-
NS(=O)(=O)c1ccc(NC(=O)/C=C/c2cn(-c3ccccc3)nc2-c2cccc(Cl)c2)cc1	0	0	58.4	0	0	0
COc1ccc(OC)c(NC(=O)COC(=O)c2cc3c(s2)CCC3)c1	0	0	80	0	0	0
CN(C)c1ccc(N=Cc2nc(-c3ccccc3)oc2OC(=O)c2cccc(Cl)c2)cc1	0	0	0	0	-	-
Cc1cc(NC(=O)c2ccc(C)s2)n(-c2nc3ccccc3[nH]2)n1	0	0	0	0	0	0
CN1CCN(C(=O)c2ccc(N3CCCC3=O)cc2)CC1	0	0	0	0	-	-
O=C(CCc1ccccc1)N1CCN(c2ccccn2)CC1	0	0	0	0	-	-
Cc1cc(OCCNCCO)cc(C)c1Cl	0	-	0	0	-	-

Bioassay records as filed in PubChem BioAssay.
